Shown are actives, neighbours in structure and some others; about 2.4% of the full set was active somewhere.
DNMT1 block: DNMT1 (human) enzyme inhibition; DNMT1 molecular beacon, Hinp1I cleavage, fluorescence; inhibition (reported as % activation of signal), % at 10 µM; actives 0.83% (n = 360,000); P26358; in the data active = inhibition above about 50%
STEP inh: inhibitors of human striatal-enriched phosphatase STEP; recombinant STEP, OMFP fluorogenic substrate, fluorescence; inhibition, % at 20 µM; actives 0.25% (n = 360,000);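 active = inhibition at 20 µM, scaled per plate between control wells, above about 37%, limit read from the data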
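Material: STEP (striatal-enriched tyrosine phosphatase) enzyme, cell-free; Compound dosing: 20 µM single dose in 1% DMSO; Technique: fluorescence read at 480 nm ex / 540 nm em; Times: reaction 20 min, ambient temperature; Medium: 50 mM Bis-Tris pH 6.0 with 2.5 mM DTT and 0.005% Tween 20; Also added: OMFP at 25 µM.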
SUMO1-SIM PPI: alters human SUMO1 binding to SIM partners. SUMO1 binding to a labelled peptide, TR-FRET, 1 h. P63165. inhibition, % at 20 µM. actives 0.33% (n = 360,000); in the data active = inhibition above about 37%
Target sequence (P63165 whole entry, looked up): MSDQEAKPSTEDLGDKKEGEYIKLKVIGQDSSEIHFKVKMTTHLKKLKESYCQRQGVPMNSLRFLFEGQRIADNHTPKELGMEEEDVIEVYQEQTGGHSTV
Scp-1 inhibitor: Scp-1 (human) phosphatase inhibition; Q9GZU7; Recombinant Scp1, phosphopeptide, malachite green phosphate absorbance; inhibition, % at 20 µM; actives 0.88% (n = 340,000);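 active = inhibition above about 50% at 20 µM, limit read from the data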
Target sequence (Q9GZU7 76-261 limits assumed): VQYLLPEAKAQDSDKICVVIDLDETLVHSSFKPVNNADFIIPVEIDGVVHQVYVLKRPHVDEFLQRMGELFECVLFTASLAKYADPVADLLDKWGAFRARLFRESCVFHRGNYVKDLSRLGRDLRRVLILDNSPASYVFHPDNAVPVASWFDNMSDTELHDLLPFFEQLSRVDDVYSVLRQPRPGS
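Test system – truncated SCP-1 phosphatase (76-261aa) · Reagent – Phosphorylated 17-residue peptide substrate · Incubation – 45 min room-temperature reaction, 5 min colour, 30 min stabiliser · Detection – colorimetric phosphate reagent with accelerator and stabiliser, absorbance at 630 nm · Measure – % inhibition at 20 µM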
NadD inh: NadD (S. aureus) enzyme inhibition; AID 602399; actives 0.78% (n = 360,000); purified NadD enzyme, colorimetric absorbance read-out; inhibition, % at 20 µM; in the data active = inhibition above about 26%
LMPTP block: LMPTP (human) inhibition; P24666; actives 0.22% (n = 360,000); inhibition, % at 20 µM; recombinant LMPTP-A, OMFP fluorogenic substrate, fluorescence intensity;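 active = compounds that cut the enzyme signal by at least half of the control window in the single-dose screen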
Target sequence (P24666 whole entry, looked up): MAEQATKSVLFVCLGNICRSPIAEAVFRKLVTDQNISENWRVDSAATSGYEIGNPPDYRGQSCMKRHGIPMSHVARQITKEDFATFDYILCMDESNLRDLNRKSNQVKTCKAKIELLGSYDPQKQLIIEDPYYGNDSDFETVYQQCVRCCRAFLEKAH
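Assay system: LMPTP-A, protein tyrosine phosphatase of low molecular weight / Medium: pH 6.0 Bis-Tris buffer with DTT and Triton X-100 / Schedule: 50 min enzyme reaction at room temperature, protected from light / Measured by: endpoint fluorescence intensity from OMFP dephosphorylation / Read-out basis: % inhibition relative to no-enzyme and uninhibited control wells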
Scp1 confirm: Scp-1 (human) inhibition, single-dose confirmed | shares compounds with Scp-1 inhibitor | actives 61% (n = 2,500) | recombinant SCP-1 catalytic domain, phosphate release, malachite green absorbance | inhibition, % at 20 µM | AID 540281
MG interference: counter-screen for Scp-1 inhibitors: colorimetric interference | apparent inhibition (interference), % at 20 µM | 2,500 tested, under 10 active | shares compounds with Scp-1 inhibitor | Colorimetric interference counterscreen, malachite green absorbance 630 nm;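 also: compounds added after enzyme reaction finished so only phosphate colour detection is probed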
Scp-1 Tm shift: binds human Scp-1, shifting its melting temperature; thermal shift relative to vanadate control, % at 40 µM; actives 25% (n = 1,500); Recombinant SCP1, Sypro Orange thermal shift Tm; shares compounds with Scp-1 inhibitor;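 active = substances whose mean melting-temperature shift, as a percentage of the reference inhibitor's shift, reaches about 5.3%, limit read from the data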
A number is an active result; 0 = inactive; - = no result shown.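 The calls were made as follows, unless noted: active = inhibition of at least 30% at 20 µM; inactive = the rest.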

SMILES | DNMT1 block | STEP inh | SUMO1-SIM PPI | Scp-1 inhibitor | NadD inh | LMPTP block | Scp1 confirm | MG interference | Scp-1 Tm shift
CCCCNC(=O)c1ccc2nc(-c3ccco3)c(-c3ccco3)nc2c1 | 81 | 0 | 40 | 53 | 0 | 0 | 51 | 0 | 13
CSc1ccccc1C(=O)NC1CCCC1 | 0 | 0 | 0 | 0 | 0 | 0 | - | - | -
[O-][N+](=C(c1ccccc1)c1ccccc1)c1ccccc1 | 0 | 0 | 0 | 0 | 0 | 0 | - | - | -
Cc1ccc(CSCc2ccc(C(=O)NCCCN3CCOCC3)o2)cc1 | 0 | 0 | 0 | 0 | 0 | 0 | - | - | -
Cc1ccc(C)c(N(CC(=O)NC2CCCCC2)C(=O)c2csnn2)c1 | 0 | 0 | 0 | 0 | 0 | 0 | - | - | -
Cc1ccc(CNC(=O)c2ccc3c(=O)c(O)c(-c4ccc(C)cc4)[nH]c3c2)cc1 | 0 | 0 | 0 | 55.8 | 0 | 0 | 51.3 | 0 | 0
CCOC(=O)CCn1nc(-c2ccc(Cl)cc2)cc1N | 0 | 0 | 0 | 89 | 0 | 0 | 0 | 0 | -
CC(C)(C)C(=O)N1CCN(c2ccc(NC(=O)c3ccc4c(c3)OCCO4)cc2)CC1 | 0 | 0 | 0 | 0 | 0 | 0 | - | - | -
Cc1nnc2ccc(-c3ccc(NC(=O)c4ccco4)cc3)nn12 | 0 | 0 | 52 | 89 | 0 | 0 | 0 | 0 | -
C/C(=N\NC(=O)c1cc(-c2cccc([N+](=O)[O-])c2)n[nH]1)c1ccccc1O | 60 | 97 | 0 | 96 | 0 | 0 | 85 | 0 | 6.3
COc1ccc(CCC(C)NCc2ccccc2OC)cc1 (centres undefined) | 0 | 0 | 0 | 0 | 0 | 0 | - | - | -
COc1ccc(NS(=O)(=O)c2cccc(C(=O)N/N=C/c3c(F)c(F)c(F)c(F)c3F)c2)cc1 | 0 | 0 | 0 | 75.2 | 0 | 0 | 51.6 | 0 | 7.3
COc1ccc(-c2ccc3oc(-c4ccc(OC)cc4)c(C#CC4(O)CCCCC4)c3c2)cc1 | 0 | 0 | 0 | 72.6 | 0 | 0 | 41.5 | 0 | 0
COc1cccc(NC(=O)C2CCCCC2)c1 | 0 | 0 | 0 | 70 | 0 | 0 | 0 | 0 | -
COc1ccc(NS(=O)(=O)c2cc(N=Nc3c(O)[nH]c(=O)[nH]c3=O)ccc2OC)cc1Br | 0 | 0 | 0 | - | 0 | 0 | - | - | -
CCOC(=O)Cc1csc(N/N=C/c2cccc([N+](=O)[O-])c2)n1 | 0 | 0 | 0 | 0 | 0 | 0 | - | - | -
O=c1/c(=C/c2ccc(O)c([N+](=O)[O-])c2)sc2nc3ccccc3n12 | 0 | 90 | 0 | 81 | 0 | 92 | 82 | 0 | 9.9
COC(=O)c1ccc(-c2c(-c3ccccc3)ncc3cc(F)ccc23)cc1 | 0 | 0 | 0 | 53 | 0 | 0 | 0 | 0 | -
CC(=O)/C(C[N+]1(C)CCCCC1)=N\O | 0 | 0 | 0 | 105 | 0 | 0 | 84 | 0 | 0
O=C(/C=C/c1ccc(-c2ccccc2[N+](=O)[O-])o1)c1ccc(Br)cc1 | 0 | 0 | 0 | 0 | 0 | 0 | - | - | -
CN(C)c1cc(N/N=C\c2ccccc2)nc(N(C)C)n1 | 0 | 0 | 0 | 0 | 0 | 0 | - | - | -
O=C(COC(=O)C1CC2C=CC1C2)NCc1ccc(F)cc1 (centres undefined) | 0 | 0 | 0 | 0 | 0 | 0 | - | - | -
CC[N+](CC)(CC)CC(=O)Nc1ccc(SC(F)F)cc1 | 0 | 0 | 0 | 60 | 0 | 0 | 0 | 0 | -
CCN(CC(=O)Nc1ccc(OC)cc1)C(=O)Cc1ccsc1 | 0 | 0 | 0 | 0 | 0 | 0 | - | - | -
COc1ccc2nc3oc(C(=O)Nc4ccc(OC)c(OC)c4)cc3cc2c1 | 0 | 0 | 0 | 0 | 0 | 0 | - | - | -
SMILES | DNMT1 block | STEP inh | SUMO1-SIM PPI | Scp-1 inhibitor | NadD inh | LMPTP block | Scp1 confirm | MG interference | Scp-1 Tm shift
CC(=O)c1ccc(NC(=O)CCS(=O)(=O)c2ccc3c(c2)n(C)c(=O)c(=O)n3C)cc1 | 0 | 0 | 0 | 71.3 | 0 | 0 | 30.6 | 0 | 0
CC[N+](C)(CC)CCC(c1ccccc1)C1CCCCC1 (centres undefined) | 0 | 0 | 0 | 96 | 0 | 0 | 97 | 0 | 0
O=C(CSc1nc2sc3c(c2c(=O)n1-c1ccccc1)CCCC3)N/N=C/c1ccc(C(=O)O)cc1 | 0 | 0 | 0 | 51 | 0 | 0 | 38 | 0 | 0
COCCn1c(=N)c(C(=O)NCCc2ccccc2)cc2c(=O)n3cccc(C)c3nc21 | 0 | 0 | 0 | 0 | 0 | 0 | - | - | -
O=C(NC(=S)NCc1ccncc1)c1ccccc1 | 0 | 0 | 0 | 0 | 0 | 0 | - | - | -
C/C(N)=C(/C#N)C(=O)CSc1nc2ccccc2[nH]1 | 0 | 0 | 0 | 69 | 0 | 0 | 51 | 0 | 0
Cn1nc(CC(=O)NC2CCCCCC2)c2ccccc2c1=O | 0 | 0 | 0 | 75.6 | 0 | 0 | 0 | 0 | -
CC(=O)c1cccc(OC(=O)c2ccc3c(=O)n4c(nc3c2)CCC4)c1 | 0 | 0 | 0 | 68 | 0 | 0 | 0 | 0 | -
Cc1cc(C(=O)O)ccc1-c1ccc(/C=C2\NC(=O)N(Cc3ccccc3Cl)C2=O)o1 | 64 | 0 | 0 | 65 | 0 | 0 | 75 | 0 | 9.3
O=C(N/N=C/c1ccc(-c2cccc([N+](=O)[O-])c2)o1)c1ccc([N+](=O)[O-])cc1 | 0 | 0 | 0 | 52 | 0 | 0 | 0 | 0 | -
Cc1ccc(/C=C2\SC(=S)N(Cc3ccccc3)C2=O)o1 | 0 | 0 | 0 | 0 | 0 | 0 | - | - | -
O=C(NCCCSc1ccccc1)c1cc(Br)ccc1O | 0 | 0 | 0 | 0 | 0 | 0 | - | - | -
Cc1ccc(OCC(=O)Nc2nnc(S(=O)(=O)N3CCCCCC3)s2)cc1 | 0 | 0 | 0 | 0 | 0 | 0 | - | - | -
O=C(Nc1nccs1)c1cc(Cl)nc2ccccc12 | 0 | 0 | 0 | 0 | 0 | 0 | - | - | -
COc1cccc(NS(=O)(=O)c2cc3c(cc2C)N(C(C)=O)CCO3)c1 | 0 | 0 | 0 | 87 | 0 | 0 | 0 | 0 | -
Cc1cc(CNC(=O)COc2c(F)c(F)cc(F)c2F)c2ccccc2n1 | 0 | 0 | 0 | 0 | 0 | 0 | - | - | -
CC1(C)CC(=O)C2=C(C1)NC(=S)C(C#N)C21CCCCC1 (centres undefined) | 0 | 0 | 0 | 0 | 0 | 0 | - | - | -
CC(=O)NCCc1nc2cc(NC(=O)COc3ccc(C)cc3)ccc2n1C | 0 | 0 | 0 | 0 | 0 | 0 | - | - | -

Source: PubChem BioAssay (Sanford-Burnham Center for Chemical Genomics)
